The record followed here is ChEMBL document CHEMBL1144100, “Homo- and nor-plakotenin, new carboxylic acids from the Palauan sponge Plakortis lita” (1999).

Experiment [1] can be described thus: Antiproliferative activity against rheumatoid synovial fibroblasts assessed as inhibition of PDGF-BB-induced DNA synthesis at 1 ug/mL treated 15 mins before PDGF-BB challenge by [3H]thymidine incorporation assay. It counts as functional. Put shortly:
(§1)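 Rheumatoid synovial fibroblasts plated at 1.2 × 10^4 cells/well in EMEM with 10% heat-inactivated FBS and penstrep, allowed to adhere 6 h at 37 °C, 5% CO2. Then serum-arrested 24 h in 0.2% FBS. Compounds added in DMSO (0.5% final) for 15 min at room temperature, then 1 nM PDGF-BB in 10% FBS medium for 24 h. Pulsed with 0.5 µCi/well [3H]-thymidine for 24 h, trypsin/EDTA-detached, harvested, scintillation counted versus controls.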

A short description of experiment [2]: Antiproliferative activity against rheumatoid synovial fibroblasts assessed as inhibition of PDGF-BB-induced DNA synthesis at 0.1 ug/mL treated 15 mins before PDGF-BB challenge by [3H]thymidine incorporation assay. The experiment is classed as functional. Put shortly:
as §1

The source made the active and inactive calls. The rule behind the calls is not given here.

For the molecule `CCC1=C[C@@H](c2ccccc2)[C@@](/C=C(\C)C(=O)O)(CC)[C@H]2[C@H]1[C@H](C)C[C@H]2C` [listing 1 of 2 here], in experiment [1], the “inhibition (INH)” value was found to be 73.5%. Consider `CCC1=C[C@@H](c2ccccc2)[C@@](/C=C(\C)C(=O)[O-])(CC)[C@H]2[C@H]1[C@H](C)C[C@H]2C.[Na+]`, for which, in experiment [1], the “inhibition (INH)” value was found to be 27.8%. For `CC[C@@]1(/C=C(\C)C(=O)[O-])[C@H]2[C@H](C(C)=C[C@H]1c1ccccc1)[C@H](C)C[C@H]2C.[Na+]` [PLAKOTENIN SODIUM SALT], the “inhibition (INH)” value in experiment [1] is 35.7%. Regarding `CCC1=C[C@@H](c2ccccc2)[C@@](/C=C(\C)C(=O)O)(CC)[C@H]2[C@H]1[C@H](C)C[C@H]2C` [listing 2 of 2 here], the outcome in experiment [2] was inactive. With `CC[C@@]1(/C=C(\C)C(=O)O)[C@H]2[C@H](C(C)=C[C@H]1c1ccccc1)[C@H](C)C[C@H]2C` [PLAKOTENIN], in experiment [1], the “inhibition (INH)” value is reported as 76.8%. In the case of `CC1=C[C@@H](c2ccccc2)[C@](C)(/C=C(\C)C(=O)O)[C@H]2[C@H]1[C@H](C)C[C@H]2C`, the inhibition at 1 µg/mL in experiment [1] was 0%. The outcome in experiment [2] was inactive. With `CC[C@@]1(/C=C(\C)C(=O)O)[C@H]2[C@H](C(C)=C[C@H]1c1ccccc1)[C@H](C)C[C@H]2C`, the outcome in experiment [2] was inactive.
